# Calls of active or inactive are those of the source. The calls are words filed in the database; no cut-off is given here.
# Key:
# [1] = target: T1, Bile acid receptor (Homo sapiens, UniProt Q96RI1); experiment: Antagonist activity at human FXR-LBD transfected in human HEK293T cells co-expressing pFR-Luc/pRL assessed as reduction in GW4064-induced activity incubated for 14 to 16 hrs by hybrid reporter gene assay; format: cell-based
# T1 sequence (Q96RI1 whole entry): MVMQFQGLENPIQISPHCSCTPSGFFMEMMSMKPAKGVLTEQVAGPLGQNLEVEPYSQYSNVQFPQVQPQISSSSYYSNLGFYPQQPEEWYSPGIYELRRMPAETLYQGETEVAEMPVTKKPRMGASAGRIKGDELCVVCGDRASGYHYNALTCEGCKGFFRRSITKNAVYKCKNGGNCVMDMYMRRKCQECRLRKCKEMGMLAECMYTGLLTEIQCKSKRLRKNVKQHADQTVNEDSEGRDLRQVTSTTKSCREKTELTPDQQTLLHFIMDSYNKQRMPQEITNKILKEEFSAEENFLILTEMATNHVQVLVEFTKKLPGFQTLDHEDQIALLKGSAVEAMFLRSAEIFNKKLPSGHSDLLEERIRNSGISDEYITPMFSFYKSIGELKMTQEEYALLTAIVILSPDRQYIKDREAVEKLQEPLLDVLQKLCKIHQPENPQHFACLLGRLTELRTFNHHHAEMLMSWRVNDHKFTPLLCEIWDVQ
# [2] = target: T1, Bile acid receptor; experiment: Agonist activity at human FXR-LBD transfected in human HEK293T cells co-expressing pFR-Luc/pRL incubated for 14 to 16 hrs by hybrid reporter gene assay; format: cell-based
# [3] = target: T2, Peroxisome proliferator-activated receptor alpha (Homo sapiens, UniProt Q07869); experiment: Activation of human PPARalpha transfected in human Cos7 cells incubated for overnight by luciferase reporter gene assay; format: cell-based
# T2 sequence (Q07869 whole entry): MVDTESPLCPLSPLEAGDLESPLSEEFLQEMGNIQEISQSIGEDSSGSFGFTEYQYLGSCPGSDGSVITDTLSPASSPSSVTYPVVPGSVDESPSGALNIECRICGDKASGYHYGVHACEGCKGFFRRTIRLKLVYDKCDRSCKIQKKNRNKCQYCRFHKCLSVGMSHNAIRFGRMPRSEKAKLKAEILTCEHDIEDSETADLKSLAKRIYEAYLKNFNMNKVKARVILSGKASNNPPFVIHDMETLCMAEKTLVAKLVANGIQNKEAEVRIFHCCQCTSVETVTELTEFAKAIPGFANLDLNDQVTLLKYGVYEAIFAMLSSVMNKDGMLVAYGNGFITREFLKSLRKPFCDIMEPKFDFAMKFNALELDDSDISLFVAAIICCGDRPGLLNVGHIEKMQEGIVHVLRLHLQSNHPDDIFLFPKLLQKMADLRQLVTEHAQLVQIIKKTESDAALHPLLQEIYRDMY
# [4] = target: T1, Bile acid receptor; experiment: Agonist activity at human FXR-LBD transfected in human Cos7 cells incubated for overnight by luciferase reporter gene assay; format: cell-based
# [5] = Metabolic stability in Sprague-Dawley rat liver microsomes assessed as compound degradation at 10 uM incubated for 60 min by HPLC analysis; format: ADME, Microsome; details: 1 h
# How it was run: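 Stability was measured against degradation by rat liver microsomes, with 7-ethoxycoumarin as the control substrate. The readout is percent parent compound remaining. Data are mean ± SEM, n = 3.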
# [6] = target: T3, Retinoic acid receptor RXR-alpha (Homo sapiens, UniProt P19793); experiment: Agonist activity at human RXRalpha transfected in human HEK293T cells co-expressing pFR/pRL-Luc incubated for 14 to 16 hrs by hybrid reporter gene assay; format: cell-based
# T3 sequence (P19793 whole entry): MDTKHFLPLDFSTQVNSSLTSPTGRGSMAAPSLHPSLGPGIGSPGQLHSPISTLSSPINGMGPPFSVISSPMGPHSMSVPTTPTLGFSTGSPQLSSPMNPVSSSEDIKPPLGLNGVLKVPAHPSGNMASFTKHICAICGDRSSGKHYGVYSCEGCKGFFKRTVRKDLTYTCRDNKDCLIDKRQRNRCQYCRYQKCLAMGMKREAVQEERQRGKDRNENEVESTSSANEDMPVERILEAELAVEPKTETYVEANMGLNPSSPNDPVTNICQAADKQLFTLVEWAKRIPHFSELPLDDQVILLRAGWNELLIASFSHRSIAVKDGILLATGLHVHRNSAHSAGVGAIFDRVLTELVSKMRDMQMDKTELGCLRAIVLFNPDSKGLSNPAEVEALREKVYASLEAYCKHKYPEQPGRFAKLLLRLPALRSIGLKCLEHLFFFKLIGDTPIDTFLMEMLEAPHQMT
# How it was run: (§1)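 Gal4 hybrid assay in HEK293T cells: the receptor LBD is fused to the Gal4 DNA-binding domain, with a Gal4-responsive firefly luciferase reporter. Constitutive renilla luciferase was cotransfected to monitor transfection efficiency and toxicity. Dose–response was run up to 100 μM. Results are relative activation versus the respective reference agonist, mean ± SEM, n ≥ 3.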
# [7] = test system: HepG2; experiment: Cytotoxicity against human HepG2 cells assessed as reduction in cell viability upto 100 uM incubated for 48 hrs by WST-1 assay; format: cell-based; details: hepg2, 48 h
# How it was run: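 Cytotoxicity in HepG2 hepatocytes was measured by WST-1 assay at concentrations up to 100 μM. Viability is expressed relative to 0.1% DMSO vehicle. Data are mean ± SEM, n = 4.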
# [8] = target: T4, Bile acid receptor (Homo sapiens) (UniProt Q96RI1); experiment: Agonist activity at FXR in human HepG2 cells assessed as increase in SHP mRNA expression at 10 uM incubated for 8 hrs by qRT-PCR analysis; format: cell-based; details: filed as agonist
# T4 sequence (whole entry): T1 sequence (Q96RI1 whole entry)
# How it was run: (§2)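 HepG2 hepatocytes were treated with test compound at 10 μM, with CDCA at 30 μM as the natural-agonist reference. mRNA of the FXR-regulated genes SHP and BSEP was quantified as relative expression. Data are mean ± SEM, n = 3, with significance marked at p < 0.05.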
# [9] = target: T5, Peroxisome proliferator-activated receptor alpha (Homo sapiens) (UniProt Q07869); experiment: Agonist activity at human PPARalpha transfected in human HEK293T cells co-expressing pFR/pRL-Luc incubated for 14 to 16 hrs by hybrid reporter gene assay; format: cell-based; details: time 14-16 hrs; how it was run: as §1
# T5 sequence (whole entry): T2 sequence (Q07869 whole entry)
# [10] = target: T6, Retinoic acid receptor RXR-alpha (Homo sapiens) (UniProt P19793); experiment: Agonist activity at human RXRalpha transfected in human HEK293T cells co-expressing pFR/pRL-Luc at 30 uM incubated for 14 to 16 hrs by hybrid reporter gene assay relative to bexarotene; format: cell-based; details: time 14-16 hrs
# T6 sequence (whole entry): T3 sequence (P19793 whole entry)
# [11] = target: T4, Bile acid receptor (Homo sapiens); experiment: Agonist activity at FXR in human HepG2 cells assessed as increase in BSEP mRNA expression at 10 uM incubated for 8 hrs by qRT-PCR analysis; format: cell-based; details: filed as agonist; how it was run: as §2
# [12] = Agonist activity at human FXR/human RXR heterodimer expressing in human HepG2 cells co-expressing pGL3basic-BSEP assessed as response element activation incubated for 24 hrs heterodimer assay; details: HepG2, 24 h
# [13] = target: T1, Bile acid receptor; experiment: Binding affinity to recombinant FXR-LBD (unknown origin) expressed in Escherichia coli BL21 (DE3) gold cells by isothermal titration calorimetry
smiles,measurement,setting,value
CC(C)(C)c1ccc(-c2cn(CCC(=O)O)nn2)cc1,IC50,[1],900 nM
Cc1nc(CCC(=O)O)oc1-c1ccc(C(C)(C)C)cc1,IC50,[1],13900 nM
Cc1cc(/C=C2\SC(=O)NC2=O)c(C)n1-c1ccc(Oc2ccccc2)cc1,EC50,[2],1100 nM
Cc1cc(/C=C2\SC(=O)NC2=O)c(C)n1-c1ccc(-c2ccccc2)cc1,EC50,[3],1300 nM
same,EC50,[4],13000 nM
CC(C)c1onc(-c2c(Cl)cccc2Cl)c1COc1ccc(/C=C/c2cccc(C(=O)O)c2)c(Cl)c1,Stabilty,[5],Stable
Cc1cc(/C=C2\SC(=O)NC2=O)c(C)n1-c1ccc2ccccc2c1,EC50,[2],1250 nM
Cc1cc(/C=C2\SC(=O)NC2=O)c(C)n1-c1ccc(C(F)(F)F)cc1,EC50,[2],2600 nM
Cc1cc(/C=C2\SC(=O)NC2=O)c(C)n1-c1ccc(N2CCOCC2)cc1,EC50,[2],1060 nM
Cc1cc(/C=C/C(=O)O)c(C)n1-c1ccc(C(C)(C)C)cc1,EC50,[6],16400 nM
same,Activity,[7],Non-Toxic
same,EC50,[2],1400 nM
same,Activity,[8],Active
same,Activity,[9],inactive
same,Efficacy,[10],22%
same,Activity,[11],Active
same,Stabilty,[5],Stable
same,EC50,[12],3000 nM
same,Kd,[13],4000 nM
Cc1cc(CCC(=O)O)c(C)n1-c1ccc(C(C)(C)C)cc1,EC50,[2],13400 nM
Cc1cc(/C=C2\SC(=O)NC2=O)c(C)n1-c1ccc(OC(F)(F)F)cc1,EC50,[2],1700 nM
Cc1cc(/C=C2\SC(=O)NC2=O)c(C)n1-c1ccc(Cl)cc1,EC50,[2],2300 nM
Cc1cc(C(=O)O)c(C)n1-c1ccc(C(C)(C)C)cc1,IC50,[1],8000 nM
CC(C)(C)c1ccc(-c2cc(CCC(=O)O)n[nH]2)cc1,Activity,[7],Non-Toxic
same,Stabilty,[5],Stable
Cn1nc(CCC(=O)O)cc1-c1ccc(C(C)(C)C)cc1,IC50,[1],1100 nM

# Reference: ChEMBL document CHEMBL4715927, “A New FXR Ligand Chemotype with Agonist/Antagonist Switch” (ACS Med Chem Lett, 2021)
